ChEMBL document CHEMBL2062469, “1-(2-Mercaptobenzenesulfonyl)-3-hydroxyguanidines--novel potent antiproliferatives, synthesis and in vitro biological activity” (2012)

Columns and labels:
Format in all cases: functional
NCI-H522 = assay: Cytostatic activity against human NCI-H522 cells
Outline: (§1)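 NCI-60 human tumor cell line screen run by the US National Cancer Institute under the NIH Developmental Therapeutics Program protocol. A single-dose prescreen at 10 µM came first. Selected compounds then went into the 5-dose assay. Cytostatic activity is reported as GI50 (µM).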

786-0 = assay: Cytostatic activity against human 786-0 cells; outline: as §1
BT-549 = assay: Cytostatic activity against human BT549 cells; outline: as §1
LOX IMVI = assay: Cytostatic activity against human LOXIMVI cells; outline: as §1
HOP-92 = assay: Cytostatic activity against human HOP92 cells; outline: as §1
A498 = assay: Cytostatic activity against human A498 cells; outline: as §1
SF-268 = assay: Cytostatic activity against human SF268 cells; outline: as §1
SK-MEL-5 = assay: Cytostatic activity against human SK-MEL-5 cells; outline: as §1
EKVX = assay: Cytostatic activity against human EKVX cells; outline: as §1
NCI-H23 = assay: Cytostatic activity against human NCI-H23 cells; outline: as §1
SK-MEL-28 = assay: Cytostatic activity against human SK-MEL-28 cells; outline: as §1
HT-29 = assay: Cytostatic activity against human HT-29 cells; outline: as §1
CAKI-1 = assay: Cytostatic activity against human Caki1 cells; outline: as §1
SNB-19 = assay: Cytostatic activity against human SNB19 cells; outline: as §1
SK-MEL-2 = assay: Cytostatic activity against human SK-MEL-2 cells; outline: as §1
DU-145 = assay: Cytostatic activity against human DU145 cells; outline: as §1
HCC 2998 = assay: Cytostatic activity against human HCC2998 cells; outline: as §1
K562 = assay: Cytostatic activity against human K562 cells; outline: as §1
COLO 205 = assay: Cytostatic activity against human COLO205 cells; outline: as §1
NCI-H322M = assay: Cytostatic activity against human NCI-H322M cells; outline: as §1
MOLT-4 = assay: Cytostatic activity against human MOLT4 cells; outline: as §1
UO-31 = assay: Cytostatic activity against human UO31 cells
Outline: (§2)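 Human tumour cell lines from the NCI-60 panel, tested at the US National Cancer Institute under the NIH Developmental Therapeutics Program protocol. A single-dose prescreen at 10 µM came first. Selected compounds then went to a 5-dose assay, which gave GI50 and TGI values in µM.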

U-251 = assay: Cytostatic activity against human U251 cells; outline: as §2
SNB-75 = assay: Cytostatic activity against human SNB75 cells; outline: as §2
SK-OV-3 = assay: Cytostatic activity against human SKOV3 cells; outline: as §1
PC-3 = assay: Cytostatic activity against human PC3 cells; outline: as §1
HCT-116 = assay: Cytostatic activity against human HCT116 cells; outline: as §1
MDA-MB-231 = assay: Cytostatic activity against human MDA-MB-231/ATCC cells; outline: as §1
OVCAR-5 = assay: Cytostatic activity against human OVCAR5 cells; outline: as §1
T47D = assay: Cytostatic activity against human T47D cells; outline: as §2
NCI-H460 = assay: Cytostatic activity against human NCI-H460 cells; outline: as §1
UACC-62 = assay: Cytostatic activity against human UACC62 cells; outline: as §2
OVCAR-4 = assay: Cytostatic activity against human OVCAR4 cells; outline: as §1
MDA-MB-435 = assay: Cytostatic activity against human MDA-MB-435 cells; outline: as §1
CCRF-CEM = assay: Cytostatic activity against human CCRF-CEM cells; outline: as §1
SF-539 = assay: Cytostatic activity against human SF539 cells; outline: as §1
SR = assay: Cytostatic activity against human SR cells; outline: as §2
UACC-257 = assay: Cytostatic activity against human UACC257 cells; outline: as §2
NCI/ADR-RES = assay: Cytostatic activity against human NCI-ADR-RES cells; outline: as §1
SW-620 = assay: Cytostatic activity against human SW620 cells; outline: as §2
ACHN = assay: Cytostatic activity against human ACHN cells; outline: as §1
M14 = assay: Cytostatic activity against human M14 cells; outline: as §1
HCT-15 = assay: Cytostatic activity against human HCT15 cells; outline: as §1
OVCAR-8 = assay: Cytostatic activity against human OVCAR8 cells; outline: as §1
MCF7 = assay: Cytostatic activity against human MCF7 cells; outline: as §1
HOP-62 = assay: Cytostatic activity against human HOP62 cells; outline: as §1
NCI-H226 = assay: Cytostatic activity against human NCI-H226 cells; outline: as §1
OVCAR-3 = assay: Cytostatic activity against human OVCAR3 cells; outline: as §1
Hs-578T = assay: Cytostatic activity against human Hs 578T cells; outline: as §1
Malme-3M = assay: Cytostatic activity against human MALME-3M cells; outline: as §1
MDA-MB-468 = assay: Cytostatic activity against human MDA-MB-468 cells; outline: as §1
[1] = Cytostatic activity against human […] cells; outline: as §1
SN12C = assay: Cytostatic activity against human SN12C cells; outline: as §1
SF-295 = assay: Cytostatic activity against human SF295 cells; outline: as §1
RXF 393 = assay: Cytostatic activity against human RXF393 cells; outline: as §1
KM12 = assay: Cytostatic activity against human KM12 cells; outline: as §1
IGROV-1 = assay: Cytostatic activity against human IGROV1 cells; outline: as §1

N=C(NO)NS(=O)(=O)c1cc(-c2nnc(-c3ccccc3)s2)c(Cl)cc1SCc1ccc2c(c1)OCO2
GI50 (NCI-H522): 240 nM
TGI (NCI-H522): 800 nM
GI50 (786-0): 2270 nM
GI50 (BT-549): 1960 nM
TGI (BT-549): 4000 nM
GI50 (LOX IMVI): 1730 nM
GI50 (HOP-92): 1820 nM
TGI (HOP-92): 5100 nM
GI50 (A498): 1980 nM
TGI (A498): 5520 nM
GI50 (SF-268): 1610 nM
TGI (SF-268): 3320 nM
GI50 (SK-MEL-5): 1520 nM
TGI (SK-MEL-5): 2840 nM
GI50 (EKVX): 1650 nM
TGI (EKVX): 2990 nM
GI50 (NCI-H23): 1770 nM
TGI (NCI-H23): 3850 nM
GI50 (SK-MEL-28): 1680 nM
TGI (SK-MEL-28): 3500 nM
GI50 (HT-29): 1850 nM
TGI (HT-29): 3430 nM
GI50 (CAKI-1): 2030 nM
TGI (CAKI-1): 4420 nM
GI50 (SNB-19): 1770 nM
TGI (SNB-19): 3830 nM
GI50 (SK-MEL-2): 2010 nM
TGI (SK-MEL-2): 3750 nM
GI50 (DU-145): 1670 nM
TGI (DU-145): 3110 nM
GI50 (HCC 2998): 1850 nM
TGI (HCC 2998): 3590 nM
GI50 (K562): 1530 nM
TGI (K562): 3940 nM
GI50 (COLO 205): 1750 nM
TGI (COLO 205): 3280 nM
GI50 (NCI-H322M): 1580 nM
TGI (NCI-H322M): 4280 nM
GI50 (MOLT-4): 1140 nM
TGI (MOLT-4): 3080 nM
GI50 (UO-31): 1280 nM
TGI (UO-31): 3540 nM
GI50 (U-251): 1400 nM
TGI (U-251): 2850 nM
GI50 (SNB-75): 1070 nM
TGI (SNB-75): 2340 nM
GI50 (SK-OV-3): 1810 nM
TGI (SK-OV-3): 3340 nM
GI50 (PC-3): 1850 nM
TGI (PC-3): 4130 nM
GI50 (HCT-116): 1520 nM
TGI (HCT-116): 3310 nM
GI50 (MDA-MB-231): 1680 nM
TGI (MDA-MB-231): 3370 nM
GI50 (OVCAR-5): 2060 nM
TGI (OVCAR-5): 4360 nM
GI50 (T47D): 1690 nM
TGI (T47D): 4150 nM
GI50 (NCI-H460): 1790 nM
TGI (NCI-H460): 3560 nM
GI50 (UACC-62): 1700 nM
TGI (UACC-62): 3530 nM
GI50 (OVCAR-4): 1710 nM
TGI (OVCAR-4): 4980 nM
GI50 (MDA-MB-435): 1380 nM
TGI (MDA-MB-435): 2770 nM
GI50 (CCRF-CEM): 1040 nM
TGI (CCRF-CEM): 3660 nM
GI50 (SF-539): 2150 nM
TGI (SF-539): 4100 nM
GI50 (SR): 880 nM
TGI (SR): 4100 nM
GI50 (UACC-257): 1670 nM
TGI (UACC-257): 3230 nM
GI50 (NCI/ADR-RES): 3680 nM
GI50 (SW-620): 1460 nM
TGI (SW-620): 2860 nM
GI50 (ACHN): 1700 nM
TGI (ACHN): 3150 nM
GI50 (M14): 1740 nM
TGI (M14): 3470 nM
GI50 (HCT-15): 2020 nM
TGI (HCT-15): 4340 nM
GI50 (OVCAR-8): 1770 nM
TGI (OVCAR-8): 3740 nM
GI50 (MCF7): 1360 nM
TGI (MCF7): 3010 nM
GI50 (HOP-62): 1930 nM
TGI (HOP-62): 3710 nM
GI50 (NCI-H226): 2010 nM
TGI (NCI-H226): 4020 nM
GI50 (OVCAR-3): 1700 nM
TGI (OVCAR-3): 3080 nM
GI50 (Hs-578T): 2410 nM
TGI (Hs-578T): 6610 nM
GI50 (Malme-3M): 1710 nM
TGI (Malme-3M): 3600 nM
GI50 (MDA-MB-468): 1530 nM
TGI (MDA-MB-468): 2930 nM
GI50 [1]: 1760 nM
TGI [1]: 4520 nM
GI50 (SN12C): 1620 nM
TGI (SN12C): 3450 nM
GI50 (SF-295): 1630 nM
TGI (SF-295): 3550 nM
GI50 (RXF 393): 1680 nM
TGI (RXF 393): 3530 nM
GI50 (KM12): 1640 nM
TGI (KM12): 3030 nM
GI50 (IGROV-1): 1680 nM
TGI (IGROV-1): 3950 nM
